From ChEMBL document CHEMBL3804761, “Synthesis of a stable and orally bioavailable englerin analogue” (Bioorg Med Chem Lett, 2016)

How the values were obtained:
Type in all cases: functional
[1] = Growth inhibition of human UO31 cells assessed as cell growth at 10 uM incubated for 48 hrs by sulforhodamine B assay relative to control; conditions: UO-31, 48 h, read-out: Activity
Method in brief: (§1)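 NCI 60-cell line standard protocol, one-dose screen: single final concentration 10 µM, 2-day drug exposure, sulforhodamine B (SRB) endpoint; read-out is growth percent relative to untreated control.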

[2] = Growth inhibition of human IGROV1 cells assessed as cell growth at 10 uM incubated for 48 hrs by sulforhodamine B assay relative to control; conditions: IGROV-1, 48 h, read-out: Activity
Method in brief: (§2)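 Run in the standard NCI 60-cell-line screen. Cells were exposed to drug for two days, and the read-out was sulforhodamine B staining. Compound was tested at a single final concentration of 10 µM in every line, and results are reported as growth percent.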

[3] = Growth inhibition of human COLO205 cells incubated for 48 hrs by sulforhodamine B assay; conditions: COLO 205, 48 h
Method in brief: (§3)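 NCI 60-cell-line panel, standard protocol. Cells exposed to compound for two days, growth read by sulforhodamine B staining. Tested at five 10-fold dilutions, top concentration 100 µM, to give dose-response curves.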

[4] = Growth inhibition of human HCT116 cells assessed as cell growth at 10 uM incubated for 48 hrs by sulforhodamine B assay relative to control; conditions: HCT-116, 48 h, read-out: Activity; method in brief: as §2
MDA-MB-468 [5] = assay: Growth inhibition of human MDA-MB-468 cells assessed as cell growth at 10 uM incubated for 48 hrs by sulforhodamine B assay relative to control; conditions: MDA-MB-468, 48 h, read-out: Activity; method in brief: as §2
[6] = Growth inhibition of human OVCAR8 cells incubated for 48 hrs by sulforhodamine B assay; conditions: OVCAR-8, 48 h; method in brief: as §3
[7] = Growth inhibition of human IGROV1 cells incubated for 48 hrs by sulforhodamine B assay; conditions: IGROV-1, 48 h; method in brief: as §3
[8] = Growth inhibition of human HOP92 cells incubated for 48 hrs by sulforhodamine B assay; conditions: HOP-92, 48 h; method in brief: as §3
[9] = Growth inhibition of human OVCAR3 cells incubated for 48 hrs by sulforhodamine B assay; conditions: OVCAR-3, 48 h; method in brief: as §3
NCI/ADR-RES = assay: Growth inhibition of human NCI/ADR-RES cells assessed as cell growth at 10 uM incubated for 48 hrs by sulforhodamine B assay relative to control; conditions: read-out: Activity; method in brief: as §2
[10] = Growth inhibition of human LOXIMVI cells incubated for 48 hrs by sulforhodamine B assay; conditions: LOX IMVI; method in brief: as §3
[11] = Growth inhibition of human OVCAR5 cells assessed as cell growth at 10 uM incubated for 48 hrs by sulforhodamine B assay relative to control; conditions: OVCAR-5, 48 h, read-out: Activity; method in brief: as §2
T47D [12] = assay: Growth inhibition of human T47D cells incubated for 48 hrs by sulforhodamine B assay
Method in brief: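 Tested in the standard NCI 60-cell-line protocol with two-day drug exposure and a sulforhodamine B endpoint. Compounds were first screened at a single final concentration of 10 µM, reported as growth percent. They were then run as five 10-fold dilutions starting from a high concentration of 100 µM to give dose-response curves.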

MDA-MB-231 = assay: Growth inhibition of human MDA-MB-231 cells incubated for 48 hrs by sulforhodamine B assay; conditions: MDA-MB-231, 48 h; method in brief: as §3
[13] = Growth inhibition of human SF295 cells assessed as cell growth at 10 uM incubated for 48 hrs by sulforhodamine B assay relative to control; conditions: SF-295, 48 h, read-out: Activity; method in brief: as §2
KM12 = assay: Growth inhibition of human KM12 cells assessed as cell growth at 10 uM incubated for 48 hrs by sulforhodamine B assay relative to control; conditions: KM12, 48 h, read-out: Activity; method in brief: as §2
[14] = Growth inhibition of human DU145 cells incubated for 48 hrs by sulforhodamine B assay; conditions: DU-145, 48 h; method in brief: as §3
ACHN = assay: Growth inhibition of human ACHN cells incubated for 48 hrs by sulforhodamine B assay; method in brief: as §3
MDA-MB-468 [15] = assay: Growth inhibition of human MDA-MB-468 cells incubated for 48 hrs by sulforhodamine B assay; conditions: MDA-MB-468, 48 h; method in brief: as §3
NCI-H522 = assay: Growth inhibition of human NCI-H522 cells incubated for 48 hrs by sulforhodamine B assay; conditions: NCI-H522, 48 h; method in brief: as §3
[16] = Growth inhibition of human PC3 cells assessed as cell growth at 10 uM incubated for 48 hrs by sulforhodamine B assay relative to control; conditions: PC-3, 48 h, read-out: Activity; method in brief: as §2
[17] = Growth inhibition of human DU145 cells assessed as cell growth at 10 uM incubated for 48 hrs by sulforhodamine B assay relative to control; conditions: DU-145, 48 h, read-out: Activity; method in brief: as §2
T47D [18] = assay: Growth inhibition of human T47D cells assessed as cell growth at 10 uM incubated for 48 hrs by sulforhodamine B assay relative to control; conditions: read-out: Activity; method in brief: as §1
MCF7 = assay: Growth inhibition of human MCF7 cells assessed as cell growth at 10 uM incubated for 48 hrs by sulforhodamine B assay relative to control; conditions: MCF7, 48 h, read-out: Activity; method in brief: as §2
SK-MEL-28 = assay: Growth inhibition of human SK-MEL-28 cells incubated for 48 hrs by sulforhodamine B assay; conditions: SK-MEL-28, 48 h; method in brief: as §3
A549 = assay: Growth inhibition of human A549/ATCC cells incubated for 48 hrs by sulforhodamine B assay; conditions: A549, 48 h; method in brief: as §3
[19] = Growth inhibition of human SF539 cells incubated for 48 hrs by sulforhodamine B assay; conditions: SF-539, 48 h; method in brief: as §3
SK-MEL-2 = assay: Growth inhibition of human SK-MEL-2 cells assessed as cell growth at 10 uM incubated for 48 hrs by sulforhodamine B assay relative to control; conditions: SK-MEL-2, 48 h, read-out: Activity; method in brief: as §2
[20] = Growth inhibition of human HL-60(TB) cells incubated for 48 hrs by sulforhodamine B assay; conditions: HL-60, 48 h; method in brief: as §3
SR = assay: Growth inhibition of human SR cells assessed as cell growth at 10 uM incubated for 48 hrs by sulforhodamine B assay relative to control; conditions: read-out: Activity; method in brief: as §2
[21] = read-out: pLC50 (the source's name) (converted)

C/C(=C\C(=O)O[C@H]1[C@@H]2[C@H](C)CC[C@H]2[C@]2(C)O[C@@]1(C(C)C)C[C@H]2NC(=O)CO)c1ccccc1
growth at 10 µM [1]: 17.5% | growth at 10 µM [2]: 104% | GI50 [3]: 22.9 µM | CC50 [3, 21]: > 100 µM | TGI ([3]; read-out: pTGI (converted)): 83.2 µM | growth at 10 µM [4]: 101% | growth at 10 µM (MDA-MB-468 [5]): 101% | GI50 [6]: 7.59 µM | LC50 (concentration killing 50% of cells) [6]: > 100 µM | TGI ([6]; read-out: pTGI (converted)): > 100 µM | GI50 [7]: > 100 µM | CC50 [7, 21]: > 100 µM | TGI ([7]; read-out: pTGI (converted)): > 100 µM | GI50 [8]: 21.9 µM | LC50 [8]: > 100 µM | TGI ([8]; read-out: pTGI (converted)): 81.3 µM | GI50 [9]: 32.4 µM | LC50 [9]: > 100 µM | TGI ([9]; read-out: pTGI (converted)): 93.3 µM | growth at 10 µM (NCI/ADR-RES): 72.2% | GI50 [10]: 27.5 µM | LC50 [10]: > 100 µM | TGI ([10]; read-out: pTGI (converted)): > 100 µM | growth at 10 µM [11]: 119% | GI50 (T47D [12]): 20.4 µM | CC50 (T47D [12]; [21]): > 100 µM | TGI (T47D [12]; read-out: pTGI (converted)): > 100 µM | GI50 (MDA-MB-231): 38 µM | CC50 (MDA-MB-231; [21]): > 100 µM | TGI (MDA-MB-231; read-out: pTGI (converted)): > 100 µM | growth at 10 µM [13]: 97.8% | growth at 10 µM (KM12): 112% | GI50 [14]: 60.3 µM | CC50 [14, 21]: > 100 µM | TGI ([14]; read-out: pTGI (converted)): > 100 µM | GI50 (ACHN): 3.31 µM | LC50 (concentration killing 50% of cells) (ACHN): > 100 µM | TGI (ACHN; read-out: pTGI (converted)): 16.2 µM | GI50 (MDA-MB-468 [15]): 28.8 µM | CC50 (MDA-MB-468 [15]; [21]): > 100 µM | TGI (MDA-MB-468 [15]; read-out: pTGI (converted)): > 100 µM | GI50 (NCI-H522): 27.5 µM | LC50 (NCI-H522): > 100 µM | TGI (NCI-H522; read-out: pTGI (converted)): 81.3 µM | growth at 10 µM [16]: 83.1% | growth at 10 µM [17]: 119% | growth at 10 µM (T47D [18]): 89.3% | growth at 10 µM (MCF7): 89.7% | GI50 (SK-MEL-28): 45.7 µM | LC50 (SK-MEL-28): > 100 µM | TGI (SK-MEL-28; read-out: pTGI (converted)): > 100 µM | GI50 (A549): 47.9 µM | LC50 (A549): > 100 µM | TGI (A549; read-out: pTGI (converted)): > 100 µM | GI50 [19]: 49 µM | LC50 [19]: > 100 µM | TGI ([19]; read-out: pTGI (converted)): > 100 µM | growth at 10 µM (SK-MEL-2): 104% | GI50 [20]: 17.8 µM | CC50 [20, 21]: > 100 µM | TGI ([20]; read-out: pTGI (converted)): 61.7 µM | growth at 10 µM (SR): 117%
